Tested on: MS2 coat protein
Test: apparent Kd, MS2 coat protein; higher = weaker binding; RNA-MaP array; FMN 200 µM where present
Procedure, shortened: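 Stalled E. coli RNA polymerase transcribed the designs on Illumina sequencing-chip clusters. SNAP-549-labelled MS2 coat protein was titrated from 0.7 or 1.5 nM, doubling to 3 µM, without and then with constant ligand, in 100 mM Tris-HCl pH 7.5, 80 mM KCl, 4 mM MgCl2, BSA, DTT, yeast tRNA and Tween-20. Per-cluster binding curves were fitted to green signal normalised to red-channel RNA signal and control-cluster median Fmax. The apparent Kd is the median of the filtered fits.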

[1] = designed as: OFF switch for flavin mononucleotide, no ligand
[2] = ligand present: flavin mononucleotide, designed as: OFF switch for flavin mononucleotide
[3] = designed as: ON switch for flavin mononucleotide, no ligand
[4] = ligand present: flavin mononucleotide, designed as: ON switch for flavin mononucleotide

Row | Sequence | apparent Kd [1] [nM] | apparent Kd [2] [nM] | apparent Kd [3] [nM] | apparent Kd [4] [nM]
1 | UCUUCACAUGAGGAUCACCCAUGUGAGGAUAUGGAUUCGCUGGCCGUAGCCAGUGGAUCCAGAAGGCGCAUGAU | 23.8 | 25 |  | 
2 | UGAAAACAUGAGGAUCACCCAUGUAAAAACAUGGGAGGAUAUUGAAAAAAAAAAAAAAAACAAGAAGGCCCAAAAA |  |  | 386 | 137
3 | UGAACCAUGACAUGAGAUGACAUGAGGAUCACCCAUGUGUACAAGGAUAUGUUGGUCGACGAUCGGCAGAAGGUGUAAUGGGAU | 58.9 | 196 |  | 
4 | UGAACUAUGUAGAAGGCCCACAUUAAUAUGUAGGGAGGAUAUACAUGAGGAUCACCCAUGUGAAGAGCAAGAGGAUUUAACAGA | 23.9 | 106 |  | 
5 | UGAACUAUGUAGAAGGCCCAUAUUUAUAUUUAGGGAGGAUAUACAUGAGGAUCACCCAUGUAUAGAGCAAGUGGACUUGUCAGU | 9.19 | 10.3 |  | 
6 | UGACGGCACACAGGAUAUAGUGCAGAAAGUGUACUAGAAGGGUGAGCACUCGUCCGGGCACAUGAGGAUCACCCAUGUCGUCGA |  |  | 207 | 512
7 | UGACGUAAAGAGAAGGGCUACUGGUUGAAACCUGCGGCCUCUGGAACAUGAGGAUCACCCAUGUAGCAGGAUAUCUUUGCAUCA | 166 | 18.1 |  | 
8 | UGACUCGGAGGAUAUACAUGAGGAUCACCCAUGUUUGCCGGCCGCCGAGUAACCUGGUGUAGAAGGUCGAGUGU | 20.4 | 18.9 |  | 
9 | UGAGAGUGAGGAUAUACGUCGCUGGUCCCGAUGGACGCAUGACAUGAGGAUCACCCAUGUAGAAGGCAUUUCCC | 33.8 | 128 |  | 
10 | UGAGCCUCGUGAGGAUAUACAUGAGGAUCACCCAUGUAAUAAAGUGAACGGAGGAAACUCCGAAUGUAGAAGGCACGAGGCUCA | 47.9 | 443 |  | 
11 | UGAGCUUGAGGAUAUACAUGAGGAUCACCCAUGUUGAGCUUGAGGAUCUUCGAGUUCGGUAGAAGGCGAGUUCG | 16 | 33 |  | 
12 | UGAGUGCUGCGAGGAUAUACAUGAGGAUCACCCAUGUAAAUGUGUGAGGCUUUGCCUCACACAAUGUAGAAGGCGCAGUACUCU | 14.5 | 17.2 |  | 
13 | UGAGUGUGAGGAUAUAUGGUAGGGAUGAAGGGAUAGAAUUAGUAGAAGGUACAUGAGGAUCACCCAUGUUAGGA | 24.4 | 21.9 |  | 
14 | UGAUAACAUGUAGGAUAUCCAGCAUUGACCAUCGGAGAAGGACAUGAGGAUCACCCAUGUACCGAUACAAUGGGAUAACGGAAU | 15.7 | 17.7 |  | 
15 | UGAUACAUGAGGAUCUCCCAUGACAUGAGGAUCACCCAUGUGCAGGAUAUACGUGUUAUAAUAUAGUAGAAGGGCAGUCUAUGU | 133 | 199 |  | 
16 | UGAUACAUGAGGGUCUCCCAUGACAUGAGGAUCACCCAUGUGCAGGAUAUACGUGUGAUGAUAUAGUAGAAGGGCAGUCUAUGU | 449 | 537 |  | 
17 | UGAUAGGACAGAGGAUAUACGGAUAGGAUCUACUAUCCUCCUUUAAUAACAUGAGGAUCACCCAUGUAGAAGGCUGUCCUAUCU | 15.3 | 24.2 |  | 
18 | UGAUAGGACAGAGGAUAUACGGCUAGGAGAUACUAGCUACUAUUCCUCACAUGAGGAUCACCCAUGUAGAAGGCUGUCCUAUCU | 16.9 | 148 |  | 
19 | UGAUAGGACAGAGGAUAUACGUGCUAGAGAUACUAGCAAAGUUUCUUGACAUGAGGAUCACCCAUGUAGAAGGCUGUCCUAUCU | 5.74 | 12.3 |  | 
20 | UGAUAGGACAGAGGAUAUACGUGCUAGAGAUACUAGCUAAUAAUCCUUACAUGAGGAUCACCCAUGUAGAAGGCUGUCCUAUCU | 19.5 | 45.5 |  | 
21 | UGAUAGGACAGAGGAUAUGCCGAUAGGCUCUACUAUCGAAGAAUCCUCACAUGAGGAUCACCCAUGUAGAAGGCUGUCCUAUCU | 19.1 | 48 |  | 
22 | UGAUAGGACAGAGGAUAUGCUGAUAGGAUCUACUAUCGAAGAAUCCUCACAUGAGGAUCACCCAUGUAGAAGGCUGUCCUAUCU | 12 | 143 |  | 
23 | UGAUCAAAUGUCAGGAUAUGCUGUUGUAAUCAACAGCAGAAGGGACAUGAGGAUCACCCAUGUCUUGUCGAUUU | 12.9 | 37.3 |  | 
24 | UGAUCCCAUGUCAGGAUAUAGAGGCGGUAGCCUGGCUAGAAGGGACAUGAGGAUCACCCAUGUCGGUUCUUGCC | 35.5 | 21.3 |  | 
25 | UGAUCGAGAGAUCUUAGAUUCUGGUAGGAUAUACAUUAUAAAAGCUUUACAUGAGGAUCACCCAUGUAGAAGGACUAGAGUCUA |  | 7.92 |  | 
26 | UGAUCUAUGUAGAAGGCCCAUAUCUAUAUUUAGGGAGGAUAUACAUGAGGAUCACCCAUGUAUAGAGCGGGUGGACCCGUCACU | 74.1 | 185 |  | 
27 | UGAUCUUGUGUCAGGAUAUGCUGGUCUCCUCUCCAGCAGAAGGGACAUGAGGAUCACCCAUGUUCUCUCUUUUU | 11 | 28.6 |  | 
28 | UGCAUGCUAGGAUAUACGAAACAUUAGGGUUCGUCGUAUGAACAUGAGGAUCACCCAUGUAGAAGGAGCGUGCU | 18.4 | 34.3 |  | 

Row | Sequence | apparent Kd [1] [nM] | apparent Kd [2] [nM] | apparent Kd [3] [nM] | apparent Kd [4] [nM]
29 | UGCAUGCUAGGAUAUACGGGACAUUAGGGUUCGUCGUGUGGACAUGAGGAUCACCCAUGUAGAAGGAGCGUGCU | 90 | 345 |  | 
30 | UGCCGUGUACAGAAGGGCGACAUGAGGAUCACCCAUGUCUCCUUGUUGGUCGUAGGAUAUGUACCGUGGCUCUCUACUGUGGGA | 5.47 | 6.75 |  | 
31 | UGCGGAAGAGGAUAUACGUAGAACUAGGUUCAUGUAAAACUACAUGAGGAUCACCCAUGUAGAAGGCUUUCGCU | 15.9 | 20.4 |  | 
32 | UGCGUACAAGCGGACAUGAGGAUCACCCAUGUAGUCUUAUGCGAGGAUAUCGGGAAGGAGGAUUCCGAGAAGGUGCGGUGAGCC |  |  | 17.5 | 15.2
33 | UGCGUGGUCACAGGAUAUGCAGGAUGAACUUUAGCAGAAGGGUGAUCAAUCAGCUCAAAACCACAUGAGGAUCACCCAUGUCUA |  |  | 31.9 | 92.9
34 | UGCUACGUUUCGUAGCAGUGUCAUCGAGAAGGCCCUGACAUGAGGAUCACCCAUGUUGUUACAUGGGAGGAUAUCGAUGAUACA |  |  |  | 5.16
35 | UGCUAGAAAGGAUAUACAUGAGGAUCACCCAUGUAACCCUAUAUGAGAGUUCCCGUUUGUAGAAGGUUCUCGUG | 16.9 | 26.5 |  | 
36 | UGCUAGGAUGGGUCUAAUGGACCGCAGGAUAUGCUUGUACAUGAGGAUCACCCAUGUAACAUUGUGCAGAAGGGUGGAUCCACG |  |  | 65.6 | 11.6
37 | UGCUAGUCAGGAUAUACGAACAUGUCAAAAGACGUGAAGGGACAUGAGGAUCACCCAUGUAGAAGGGACUAGCU | 38.4 | 129 |  | 
38 | UGCUGACAAGGAUAUACUCGGGAUGCUAGUCGCGCAGUUGCACAUGAGGAUCACCCAUGUAGAAGGUGUCAGUA | 169 | 210 |  | 
39 | UGCUGGCAAGGAUAUACUCGGGAUGCUAGUCGCGCGGUUGCACAUGAGGAUCACCCAUGUAGAAGGUGUCUGUG | 195 | 160 |  | 
40 | UGGACCGAGCUGUCGGUUGGCUGGCAGGAUAUGACAUGAGGAUCACCCAUGUGGGAUCUAAAUUGUCAGAAGGGCCGUUCUGGG | 212 | 25.4 |  | 
41 | UGGUACAAGGGAGGAUAUGGGAAGAUACAUGAGGAUCACCCAUGUUUAAGAAUGCCGAGAGGCAACUAGAAGGCCCUAGUACCU |  |  | 506 | 20.4
42 | UGGUACAUCAUAGGAUAUCGUGUGUAAACAUGAGGAUCACCCAUGUCAUACGAGAGUAUGUCGAUCGAGAAGGAUGAUGUACCU |  |  | 31.2 | 17.2
43 | UGGUACAUGGGAGGAUAUCAUGUAGACACAUGAGGAUCACCCAUGUCGAUGGAGACAUCGGAGAUUGAGAAGGCCCAUGUACCU |  |  | 226 | 8.3
44 | UGGUACAUGGGAGGAUAUGGGAUGAUAACAUGAGGAUCACCCAUGUUAAAGAUGCCGAGAGGCAACUAGAAGGCCCAUGUACCU |  |  | 281 | 62.4
45 | UGGUACUAGGGAGGAUAUGGGAAGAUACAUGAGGAUCACCCAUGUUUAAGAACGCCGAGAGGCAACUAGAAGGCCCUAGUACCU |  |  | 340 | 14.8
46 | UGGUACUAGGGAGGAUAUGGGAAGAUACAUGAGGAUCACCCAUGUUUAAGAAUGCCGAGAGGCAACUAGAAGGCACUAGUACCU |  |  | 1100 | 156
47 | UGGUACUAGGGAGGAUAUGGGAAGAUACAUGAGGAUCACCCAUGUUUAAGAAUGCCGAGAGGCAACUAGAAGGCCCUAGUACCG |  |  | 475 | 21.9
48 | UGGUACUAGGGAGGAUAUGGGAAGAUACAUGAGGAUCACCCAUGUUUAAGAAUGCCGAGAGGCAACUAGAAGGCUCUAGUACCU |  |  | 416 | 18.4
49 | UGGUACUAGGGAGGAUAUGGGAAGAUACAUGAGGAUCACCCAUGUUUAAGAAUGCCGUGAGGCAACUAGAAGGCCCUAGUACCU |  |  | 505 | 18.8
50 | UGGUACUAGGGAGGAUAUGUGAAGAUACAUGAGGAUCACCCAUGUUUAAGAAUGCCGAGAGGCAACUAGAAGGCCCUAGUACCU |  |  | 8.5 | 5.65
51 | UGGUCCUAGGGAGGAUAUGGGAAGAUACAUGAGGAUCACCCAUGUUUAAGAAUGCCGAGAGGCAACUAGAAGGCCCUAGUACCU |  |  | 439 | 20.6
52 | UGGUGAAGUGUAGGAUAUGGAGAUGGGUUUUGGCCAGAAGGACAUGAGGAUCACCCAUGUGGUAGAGGGUUGGUGGUAGCUCGU | 62.4 | 49.8 |  | 
53 | UGGUGACGUGUAGGAUAUGGAGGUGGGUUUUGGCCAGAAGGACAUGAGGAUCACCCAUGUGGUAGAGGGUUGGCGGCGGCCCGU | 16.9 | 15.1 |  | 
54 | UGGUGGAAGCAGGAUAUGCUAGAAGUGUAGAAUGCAGAAGGGCUAACAUGAGGAUCACCCAUGUAAGAGGUGUU | 319 | 237 |  | 
55 | UGGUUGUGAGGAUAUACGUUUUUUAACUUUUGUUUUAUAUUGUAGAAGGCACAUGAGGAUCACCCAUGUUACGU | 22.9 | 30.8 |  | 

— the EternaBench riboswitch data
